Source: ChEMBL document CHEMBL5257161, “Mycobacterium tuberculosis CitA activity is modulated by cysteine oxidation and pyruvate binding” (RSC Med Chem, 2023)

Tests used:
[1] = target: T1, Putative citrate synthase 2 (Mycobacterium tuberculosis) (UniProt P9WPD3); test: Binding affinity to Mycobacterium tuberculosis wild type CitA expressed in Escherichia coli cells assessed as change in melting temperature by thermal shift assay
T1 sequence (whole entry): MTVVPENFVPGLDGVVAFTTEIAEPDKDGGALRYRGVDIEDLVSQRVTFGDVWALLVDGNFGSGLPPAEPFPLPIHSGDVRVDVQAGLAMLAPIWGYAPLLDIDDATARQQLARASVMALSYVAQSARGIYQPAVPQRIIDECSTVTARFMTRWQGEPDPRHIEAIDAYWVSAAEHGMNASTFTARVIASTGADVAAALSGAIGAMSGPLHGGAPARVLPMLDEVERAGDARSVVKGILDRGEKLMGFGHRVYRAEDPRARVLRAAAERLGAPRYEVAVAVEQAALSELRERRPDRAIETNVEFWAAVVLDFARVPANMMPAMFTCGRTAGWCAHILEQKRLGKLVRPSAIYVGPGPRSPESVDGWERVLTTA
Outline: (§1)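 Thermal shift used 25 μM purified protein in 50 mM Tris pH 8.0 with 2 mM ligand (sodium pyruvate, OAA, or both), plus Protein Thermal Shift dye at 2X final. ΔTm was taken from the melt-curve derivative relative to protein without ligand.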

[2] = target: T1, Putative citrate synthase 2 (Mycobacterium tuberculosis); test: Binding affinity to Mycobacterium tuberculosis wild type CitA expressed in Escherichia coli cells assessed as change in melting temperature in presence of pyruvate by thermal shift assay; outline: as §1
[3] = target: T1, Putative citrate synthase 2 (Mycobacterium tuberculosis); test: Binding affinity to Mycobacterium tuberculosis wild type CitA expressed in Escherichia coli cells assessed as change in melting temperature in presence of oxaloacetate by thermal shift assay; outline: as §1
[4] = target: T1, Putative citrate synthase 2 (Mycobacterium tuberculosis); test: Inhibition of Mycobacterium tuberculosis wild type CitA expressed in Escherichia coli cells by UV spectrophotometric based analysis
Outline: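 Michael acceptor compounds were added directly to the DTNB/OAA/AcCoA reaction with 10 nM CitA in 50 mM Tris pH 8.0 at 25 °C, read at 412 nm. The screen used 20 μM compound. Dose–response data were fitted to the Hill equation for apparent IC50. A control measured how fast the compounds react with reaction components.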

| Structure (SMILES) | ΔTm [1] | ΔTm [2] | ΔTm [3] | Activity [4] |
| --- | --- | --- | --- | --- |
| O=C(O)CC(=O)C(=O)O | 11.2 °C | 12.3 °C |  |  |
| CC(=O)C(=O)O | 2.31 °C |  | 12.3 °C | Dose-Dependent Effect |
| O=C(O)CO | 0.15 °C |  |  |  |
| O=CC(=O)O | 0.1 °C |  |  |  |
| CC(=O)CC(=O)O | 0.19 °C |  |  |  |
